OXTR agonist – human OXTR agonists, primary screen, fluorescence, CHO-OTR cells, Fluo-8 calcium; Fluo-8 calcium fluorescence; normalized: DMSO 0%, oxytocin 100%; AID 2435, 2010; activation, % at 3 µM; 0.32% of 320,000 active;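 active = activation above the mean of all tested compounds plus 3 SD, cutoff set per screening run, cut at about 20% in these data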;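 note: peak over basal fluorescence ratio from a 100 s FLIPR kinetic read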
zfTRPN1 agonist – zebrafish TRPN1 channel agonists, primary screen, cell-based, HEK293, calcium fluorescence; HEK293 zebrafish TRPN1-YFP, Fluo-8 calcium fluorescence; 100% = response to 87 µM carbachol; activation, % at 3 µM; 0.18% of 220,000 active; AID 1424, 2008;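 active = activation above its plate's cutoff, the mean activation of test wells on that plate plus 3 SD, cut at about 19% in these data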
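Material – zebrafish TRPN1-YFP in HEK293 cells · Doses – 3 µM single point · Schedule – dye 1 h 37 °C plus 30 min RT · Signal – Fluo-8 calcium fluorescence, excitation 470-495 nm, emission 515-575 nm · Read-out – % activation versus carbachol response · Control set – carbachol high, DMSO low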
V1R ag counter – agonists of human V1a receptor, primary screen, counter-screen for OXTR agonist project, fluorescence, CHO-V1R cells; Vasopressin V1a receptor (Homo sapiens), P37288; Fluo-8 calcium fluorescence, agonist mode; 0% DMSO, 100% 3 nM vasopressin; activation, % at 3 µM; 0.25% of 320,000 active;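 active = activation above the mean activation of all tested compounds plus 3 SD, per screening run, cut at about 20% in these data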;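 note: signal is peak over basal fluorescence ratio across a 100 second FLIPR read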
OXTR potentiate – human OXTR potentiators, primary screen, fluorescence, CHO-OTR cells, Fluo-8 calcium | Oxytocin receptor (Homo sapiens), P30559 | Fluo-8 calcium fluorescence, potentiator mode; 0% = oxytocin EC15, 100% = EC100 | 0.061% of 320,000 active | AID 2445, 2010 | activation, % at 3 µM;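 active = activation above that plate's cutoff, the mean activation of tested compounds plus 3 SD, cut at about 6.6% in these data, passing the limit was not always enough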
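assay system = CHO-OTR cells, human receptor | schedule = compound 6 min at room temperature before oxytocin, 100 s read | detection = Fluo-8 intracellular calcium fluorescence, ex 470-495, em 515-575 nm | evaluation = normalized max/min fluorescence ratio, % activation | control set = EC15 oxytocin alone as 0%, 75 nM oxytocin (EC100) as 100%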
TRPML3 ag – human TRPML3 channel agonists, primary screen, cell-based, HEK293 TRPML3-YFP, Fluo-8 calcium fluorescence, 3 µM | Mucolipin-3 (Homo sapiens), Q8TDD5 | 100% = the carbachol control signal | 0.29% of 220,000 active | activation, % at 3 µM;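 active = activation above its plate's cutoff, the mean activation of the plate's test wells plus 3 SD, cut at about 12% in these data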
Target sequence (Q8TDD5 whole entry, looked up): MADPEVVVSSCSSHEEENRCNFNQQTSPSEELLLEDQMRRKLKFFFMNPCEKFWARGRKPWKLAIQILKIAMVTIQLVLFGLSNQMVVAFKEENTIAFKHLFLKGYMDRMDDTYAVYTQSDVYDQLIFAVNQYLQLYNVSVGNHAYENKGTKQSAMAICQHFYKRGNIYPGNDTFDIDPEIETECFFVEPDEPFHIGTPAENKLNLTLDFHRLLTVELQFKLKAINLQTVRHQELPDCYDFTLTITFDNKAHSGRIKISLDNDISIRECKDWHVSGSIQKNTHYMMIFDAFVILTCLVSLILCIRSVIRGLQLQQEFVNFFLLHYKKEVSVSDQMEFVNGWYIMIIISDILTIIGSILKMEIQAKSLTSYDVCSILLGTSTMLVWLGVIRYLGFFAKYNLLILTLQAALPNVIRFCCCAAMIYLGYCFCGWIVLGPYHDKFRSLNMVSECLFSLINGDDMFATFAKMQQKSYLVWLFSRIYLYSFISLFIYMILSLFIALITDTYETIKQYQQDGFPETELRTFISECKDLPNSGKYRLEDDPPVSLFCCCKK
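Test system: HEK293 cells stably carrying human TRPML3-YFP; Doses: single dose, 3 µM final nominal compound, 0.3% DMSO final; Schedule: dye loading 1 h 37 °C then 30 min ambient, 125 s read; Technique: Fluo-8 calcium fluorescence; Benchmarks: high control carbachol 87 µM, low control DMSO.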
OXTR ag confirm – human OXTR agonists, confirmation, fluorescence, CHO-OTR cells, triplicate. shares compounds with OXTR agonist. Fluo-8 calcium fluorescence, agonist. activation, % at 3 µM. 20% of 390 active;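 active = mean activation above about 20% derived from the earlier single-dose screen, limit read from the data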;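 note: peak over minimum fluorescence ratio per well during a 100 second FLIPR read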
V1aR counter 3x – V1a receptor agonists, calcium signal, counter-screen for OXTR agonist project, triplicate, fluorescence, CHO-V1R cells. Fluo-8 calcium fluorescence. 10% of 390 active. activation, % at 3 µM. shares compounds with OXTR agonist;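 active = mean activation over triplicate exceeds the hit threshold set in the earlier primary screen, cut at about 20% in these data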;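 note: peak over basal fluorescence ratio within a 100 second read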
Each line names hits and unclear results; the compound was inactive in the other large screens (follow-up assays come after a bar, where shown). Hits are enriched below; roughly 0.55% of the tested compounds scored in any of these assays.

COc1ccc(Cl)cc1N(CC(=O)N1CCCC1)S(=O)(=O)c1ccc(C)cc1	none (no result: zfTRPN1 agonist, TRPML3 ag)
O=C(Nc1ccc(Cl)c(Cl)c1)c1cccc(S(=O)(=O)NCc2cccnc2)c1	OXTR agonist 20 | OXTR ag confirm inactive | V1aR counter 3x inactive
COc1ccc(CNC(=O)COC(=O)c2cc(S(=O)(=O)N3CCOCC3)ccc2O)cc1OC	none (no result: zfTRPN1 agonist, TRPML3 ag)
O=C(Nc1ccc(S(=O)(=O)N2CCCCC2)cc1)c1ccc(CN2CCOCC2)cc1	OXTR agonist 20 | OXTR ag confirm inactive | V1aR counter 3x inactive
OC(c1cc(C(F)(F)F)nc2c(Cl)cc(Cl)cc12)C1CCCCN1 (centres undefined)	OXTR agonist 23 | OXTR ag confirm inactive | V1aR counter 3x inactive
COc1cc(CN2CCC(C(=O)NCC(C)(C)CN(C)C)CC2)ccc1OCc1ccccc1	none (no result: zfTRPN1 agonist, TRPML3 ag)
Cc1ccc(C)c(CN2CCC(CNC(=O)Nc3ccc(C)c(C)c3)CC2)c1	none (no result: zfTRPN1 agonist, TRPML3 ag)
O=c1cc(Nc2ccc3c(c2)OCCO3)[nH]c(=O)n1C1CCCCC1	none
OCc1cn(-c2ccccc2)nc1-c1ccc(-c2nn(-c3ccccc3)cc2CO)cc1	none
O=C(NNC(=S)NCc1ccccc1)c1cccc([N+](=O)[O-])c1	none
COc1cc(OC)c(OC)cc1CCC(C)NCCC(c1ccccc1)c1ccccc1 (centres undefined)	OXTR agonist 22 (no result: zfTRPN1 agonist, TRPML3 ag) | OXTR ag confirm inactive | V1aR counter 3x inactive
COc1ccc(NS(=O)(=O)c2ccc(N3CCOCC3)c(N)c2)cc1	OXTR agonist 20 (no result: zfTRPN1 agonist, TRPML3 ag) | OXTR ag confirm inactive | V1aR counter 3x inactive
COc1ccc(/C=C2/CCc3ccccc3C2=O)cc1CN1CCOCC1	none
C#CCOCCOCCOCCNc1nc(N2CCN(C(=O)CCCCCCCCCCNC(=O)[C@H](CCCCN)n3cc(C)nn3)CC2)nc(N2CCN(C(=O)CCCCCCCCCCNC(=O)[C@H](CCCCN)n3cc(CCCC(=O)O)nn3)CC2)n1	none (no result: zfTRPN1 agonist, TRPML3 ag)
COCCNC(=O)NC(=O)CN1C(=O)NC(Cc2c[nH]c3ccccc23)C1=O (centres undefined)	none (no result: zfTRPN1 agonist, TRPML3 ag)
Nc1nc2ccccc2n1CCOc1ccc(Br)cc1	OXTR agonist 21 (no result: zfTRPN1 agonist, TRPML3 ag) | OXTR ag confirm inactive | V1aR counter 3x inactive
Cc1ccc(C)c(N2CCN(C(=O)c3cccn4c(=O)c5sccc5nc34)CC2)c1	OXTR agonist 31 | OXTR ag confirm inactive | V1aR counter 3x inactive
COc1ccc(C(=O)CSc2nnc(-c3ccc(C)cc3)o2)cc1	none
Cc1cnc(NC(=O)Cc2ccc(Br)cc2)s1	none (no result: zfTRPN1 agonist, TRPML3 ag)
CCCCCCOc1ccc(OCC(O)CN2C(=O)NC(C)(C)C2=O)cc1 (centres undefined)	OXTR agonist 24 | OXTR ag confirm inactive | V1aR counter 3x inactive
CC1CN(c2ccc([N+](=O)[O-])c(NCCOc3ccccc3)c2)CC(C)N1 (centres undefined)	OXTR agonist 24 (no result: zfTRPN1 agonist, TRPML3 ag) | OXTR ag confirm inactive | V1aR counter 3x inactive
CCOc1ccc(NS(=O)(=O)c2ccc(C(=O)NCC3(N(C)C)CCCCC3)cc2)cc1	OXTR agonist 24 (no result: zfTRPN1 agonist, TRPML3 ag) | OXTR ag confirm inactive | V1aR counter 3x inactive
CS(=O)(=O)Nc1ccc(C(=O)NCc2ccccn2)cc1	none
CC[n+]1c(/C=C(\C)OC)sc2ccccc21	none (no result: OXTR agonist, V1R ag counter, OXTR potentiate)
Cc1ccc(OC(=O)c2ccc(Br)o2)cc1	OXTR agonist 27 | OXTR ag confirm inactive | V1aR counter 3x inactive
Fc1ccc2[nH]c3c(NCc4ccccc4)ncnc3c2c1	OXTR agonist 24 (no result: zfTRPN1 agonist, TRPML3 ag) | OXTR ag confirm inactive | V1aR counter 3x inactive
COc1ccc(S(=O)(=O)N2CCCC2)cc1Br	none (no result: zfTRPN1 agonist, TRPML3 ag)
O=C1/C(=C/c2ccccc2)N=C(N2CCOCC2)N1c1cccc(Cl)c1	OXTR agonist 26 | OXTR ag confirm inactive | V1aR counter 3x inactive
c1ccc(COc2ccc(OCCCNC3CCCC3)cc2)cc1	OXTR agonist 21 | OXTR ag confirm inactive | V1aR counter 3x inactive
CC(=O)Nc1ccc(NC(=O)COC(=O)C2(c3ccc(Cl)cc3)CCCC2)cc1	OXTR agonist 20 | OXTR ag confirm inactive | V1aR counter 3x inactive
CCOc1ccc(-n2cnnn2)cc1S(=O)(=O)NC1CC1	none
CO/N=C/c1ccc(N2CCN(C(=O)c3ccc(Cl)cc3Cl)CC2)c([N+](=O)[O-])c1	OXTR agonist 27 | OXTR ag confirm inactive | V1aR counter 3x inactive
COc1cc(/C=N/OCC(=O)Nc2cc(C)on2)ccc1OCc1ccccc1	OXTR agonist 24 | OXTR ag confirm inactive | V1aR counter 3x inactive
COc1ccc(Cl)cc1NC(=O)NCC1CCN(Cc2cc(C)ccc2C)CC1	OXTR agonist 21 (no result: zfTRPN1 agonist, TRPML3 ag) | OXTR ag confirm inactive | V1aR counter 3x inactive
O=c1cc(-c2ccccc2Cl)oc2c(NS(=O)(=O)c3cc(Cl)cc(Cl)c3O)ccc(O)c12	OXTR agonist 28 | OXTR ag confirm inactive | V1aR counter 3x inactive
Cc1ccc(-n2nc3c(N4CCN(c5ccccc5)CC4)nnc(C)c3c2C)cc1	none (no result: OXTR agonist, V1R ag counter, OXTR potentiate)
Oc1ccc(Cl)cc1CNCc1ccc(Cl)nc1	OXTR agonist 20 (no result: zfTRPN1 agonist, TRPML3 ag) | OXTR ag confirm 21 | V1aR counter 3x inactive
Cc1ccc(Cn2nnc(C(=O)Nc3cc(C)ccc3C)c2N)cc1	OXTR agonist 20, V1R ag counter 23
CCn1c(SCC(=O)Nc2ccc(C)cc2)nc(O)cc1=O	none
Cc1ccc(-c2nn(-c3ccccc3)cc2CSC(=N)N)cc1	OXTR agonist 24 | OXTR ag confirm inactive | V1aR counter 3x inactive
COc1ccc(C(=O)CSc2nnc(Cn3cnc4ccccc43)o2)cc1	OXTR agonist 20 | OXTR ag confirm inactive | V1aR counter 3x inactive
CC(Oc1cccc(Cl)c1)C(=O)Nc1ccc(S(=O)(=O)N(C)C2CCN(C)CC2)cc1 (centres undefined)	OXTR agonist 22 (no result: zfTRPN1 agonist, TRPML3 ag) | OXTR ag confirm inactive | V1aR counter 3x inactive
CN1CCN(S(=O)(=O)c2ccc(N(C)Cc3ccc(C(F)(F)F)cc3)c([N+](=O)[O-])c2)CC1	OXTR agonist 20 (no result: zfTRPN1 agonist, TRPML3 ag) | OXTR ag confirm inactive | V1aR counter 3x inactive
Cc1ccccc1OCCNc1cc(N2CC(C)NC(C)C2)ccc1[N+](=O)[O-] (centres undefined)	OXTR agonist 20 | OXTR ag confirm inactive | V1aR counter 3x inactive
CC(=O)Nc1ccc(NC(=O)CSc2nc3[nH]ncc3c(=O)n2-c2ccccc2)cc1	none (no result: zfTRPN1 agonist, TRPML3 ag)
